# Data published in PubChem BioAssay.
# Calls of active or inactive are those of the source.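 How the source made its calls, unless noted: active means viability loss from added drug above about 55%, and viability with drug at most 40%, in both replicates (limit read from the data, passing the limit was not always enough); inconclusive means both conditions met in only one replicate; inactive means neither replicate meets both conditions.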
# Tests used:
# [1] = reducers of endogenous Her2 protein level, primary screen, SKBR3 breast tumor cells, AlphaScreen, ATP viability (AID 461;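 active means Her2 level under about 52% in both replicate screens, with viability over 70% of control, limit read from the data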;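 on Her2 level: lower value means less Her2 protein in the cells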;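 on viability: percent of carrier control wells set as 100% viability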); conditions: 18-24 h, measured here: SKBR3 viability, ATP luminescence, at 10 µM
# [2] = biological target: Receptor tyrosine-protein kinase erbB-2 (Homo sapiens) (UniProt P04626); assay: as above; conditions: 18-24 h, at 10 µM, stronger effect = lower value
# [3] = SK-BR-3 cell growth inhibitors, pilot screen, 24 h, human (AID 572;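 active means viability at or below 10% of carrier control in both of two separate runs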;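 further: compound exposure lasted between 18 and 24 h rather than exactly 24 h; 100% = carrier-treated control wells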); conditions: SK-BR-3 viability, CellTiter-Glo luminescence, at 10 µM, stronger effect = lower value
# [4] = HUVEC growth inhibition – cell-based, human, primary screen (AID 575;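 active means viability at or below 30% in both replicate assays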;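 further: 100% = median of untreated cell wells with 0.1% DMSO on each plate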); conditions: HUVEC proliferation, CellTiter-Glo luminescence, 72 h; at 10 µM; stronger effect = lower value
# Method in brief: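 Timing: 72 h treatment at 37 °C; material: HUVEC primary cells; technique: CellTiter-Glo luminescence measuring cellular ATP; controls: vehicle and MePR control wells; measure: percent of median DMSO-control luminescence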
# [5] = growth inhibitors of H69AR lung tumor, primary screen, human, duplicate replicates (AID 580;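 active means viability at or under a set limit in both replicates, limit being median viability minus 3 SD, cut at about 48% in these data, passing the limit was not always enough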;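 further: 100% = mean luminescence of untreated wells and 0% = no signal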); conditions: H69AR lung tumor cells viability, ATP luminescence, 72 h; at 10 µM; stronger effect = lower value
# [6] = reversal of MRP1-mediated doxorubicin resistance, pilot screen, H69AR cells, doxorubicin co-treatment (AID 601); conditions: CellTiter-Glo, 72 h, at 10 µM; for differential viability (reversal): stronger effect = higher value
# [7] = 384-well plate pilot, post-Golgi transport modulator project, inhibition of yeast transport mutant growth (AID 636; in the data active means inhibition above about 31%); conditions: absorbance 615 nm, about 18 h, stronger effect = higher value
# [8] = growth suppression of yeast trafficking mutant, preliminary HTS, modulators of trafficking downstream of Golgi apparatus project, 1536-format plate, OD 615 nm (AID 637; in the data active means inhibition above about 30%); conditions: yeast transport mutant growth, absorbance 615 nm, 18 h; stronger effect = higher value
# [9] = H69AR cells + 2 uM doxorubicin, measured here: viability with 2 uM doxorubicin, stronger effect = lower value
# [10] = H69AR cells, compound alone cytotoxicity
# Sequence of Receptor tyrosine-protein kinase erbB-2 (Homo sapiens) (P04626 whole entry, looked up): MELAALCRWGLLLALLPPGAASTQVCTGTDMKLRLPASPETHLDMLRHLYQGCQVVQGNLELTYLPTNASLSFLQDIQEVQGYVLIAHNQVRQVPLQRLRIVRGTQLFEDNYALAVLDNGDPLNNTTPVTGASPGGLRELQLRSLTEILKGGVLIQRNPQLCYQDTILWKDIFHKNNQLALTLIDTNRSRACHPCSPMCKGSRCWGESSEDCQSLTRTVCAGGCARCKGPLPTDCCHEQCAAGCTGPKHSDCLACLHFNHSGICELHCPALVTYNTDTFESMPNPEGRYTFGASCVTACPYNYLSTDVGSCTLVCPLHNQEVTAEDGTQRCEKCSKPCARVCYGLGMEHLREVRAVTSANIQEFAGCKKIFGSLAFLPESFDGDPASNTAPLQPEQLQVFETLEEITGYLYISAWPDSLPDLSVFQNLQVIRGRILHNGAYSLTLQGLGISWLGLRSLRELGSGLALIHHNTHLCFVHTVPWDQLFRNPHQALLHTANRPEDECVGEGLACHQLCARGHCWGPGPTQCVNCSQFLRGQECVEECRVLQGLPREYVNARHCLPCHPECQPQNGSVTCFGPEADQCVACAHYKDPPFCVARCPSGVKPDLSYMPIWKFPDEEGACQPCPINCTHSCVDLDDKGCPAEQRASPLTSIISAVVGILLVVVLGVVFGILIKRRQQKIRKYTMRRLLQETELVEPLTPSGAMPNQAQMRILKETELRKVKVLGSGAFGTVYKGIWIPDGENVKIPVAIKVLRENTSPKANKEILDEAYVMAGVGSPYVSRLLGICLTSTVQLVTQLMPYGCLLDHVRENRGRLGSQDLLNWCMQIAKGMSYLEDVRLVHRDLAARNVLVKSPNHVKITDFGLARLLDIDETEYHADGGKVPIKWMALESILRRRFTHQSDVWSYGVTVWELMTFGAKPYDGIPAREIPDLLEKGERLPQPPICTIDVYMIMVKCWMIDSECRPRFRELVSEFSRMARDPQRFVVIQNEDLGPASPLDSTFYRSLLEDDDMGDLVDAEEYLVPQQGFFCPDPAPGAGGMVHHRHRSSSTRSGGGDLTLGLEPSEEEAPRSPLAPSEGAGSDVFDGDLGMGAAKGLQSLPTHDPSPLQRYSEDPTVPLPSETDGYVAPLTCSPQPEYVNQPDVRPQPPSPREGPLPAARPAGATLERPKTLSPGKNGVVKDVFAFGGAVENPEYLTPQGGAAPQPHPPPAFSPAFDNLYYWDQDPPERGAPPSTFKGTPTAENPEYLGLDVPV
smiles,measurement,setting,value
O=C1c2ccccc2C(O)(Cc2ccccc2)N1Cc1ccco1 (stereo not given),viability,[1],88.5%
same,Her2 level,[2],104% (inactive)
same,viability,[3],88.5% (inactive)
same,viability,[4],89% (inactive)
same,viability,[5],95.7% (inactive)
same,differential viability (reversal),[6]; H69AR cells + 2 uM doxorubicin,10.1% (inactive)
same,viability,[6]; [9],85.6%
same,viability,[6]; [10],95.7%
same,inhibition,[7],-2.37% (inactive)
same,inhibition,[8],-9.19% (inactive)
COC(=O)c1ccc2ncccc2c1,viability,[1],110%
same,Her2 level,[2],131% (inactive)
same,viability,[3],110% (inactive)
same,viability,[4],111% (inactive)
same,viability,[5],107% (inactive)
same,differential viability (reversal),[6]; H69AR cells + 2 uM doxorubicin,7.81% (inactive)
same,viability,[6]; [9],98.8%
same,viability,[6]; [10],107%
same,inhibition,[7],-1.32% (inactive)
same,inhibition,[8],7.7% (inactive)
c1ccc(-c2ccccc2OCCn2cncn2)cc1,viability,[1],93%
same,Her2 level,[2],79% (inactive)
same,viability,[3],93% (inactive)
same,viability,[4],104% (inactive)
same,viability,[5],99.8% (inactive)
same,differential viability (reversal),[6]; H69AR cells + 2 uM doxorubicin,15.9% (inactive)
same,viability,[6]; [9],83.9%
same,viability,[6]; [10],99.8%
same,inhibition,[7],-5.41% (inactive)
same,inhibition,[8],0.98% (inactive)
CC(C(=O)OCn1nnc2ccccc2c1=O)N1C(=O)c2ccccc2C1=O (stereo not given),viability,[1],110%
same,Her2 level,[2],100% (inactive)
same,viability,[3],110% (inactive)
same,viability,[4],93.9% (inactive)
same,viability,[5],86.6% (inactive)
same,differential viability (reversal),[6]; H69AR cells + 2 uM doxorubicin,-21% (inactive)
same,viability,[6]; [9],108%
same,viability,[6]; [10],86.6%
same,inhibition,[7],-1.45% (inactive)
same,inhibition,[8],30.2% (active)
Cc1cc(C)n2nc(S(=O)(=O)N(C)Cc3ccccc3)nc2n1,viability,[1],80%
same,Her2 level,[2],91% (inactive)
same,viability,[3],80% (inactive)
same,viability,[4],122% (inactive)
same,viability,[5],93.4% (inactive)
same,differential viability (reversal),[6]; H69AR cells + 2 uM doxorubicin,4.15% (inactive)
same,viability,[6]; [9],89.2%
same,viability,[6]; [10],93.4%
same,inhibition,[7],-7.16% (inactive)
same,inhibition,[8],-5.67% (inactive)
COC(=O)c1cc(=O)nc2sc(-c3cccs3)nn12,viability,[1],115%
same,Her2 level,[2],85% (inactive)
same,viability,[3],115% (inactive)
same,viability,[4],84% (inactive)
same,viability,[5],93.4% (inactive)
same,differential viability (reversal),[6]; H69AR cells + 2 uM doxorubicin,8.2% (inactive)
same,viability,[6]; [9],85.2%
same,viability,[6]; [10],93.4%
same,inhibition,[7],-4.86% (inactive)
same,inhibition,[8],5.24% (inactive)
Cc1cccc(-n2c(O)c(C=Nc3ccccc3N)c(=O)[nH]c2=O)c1,viability,[1],108%
same,Her2 level,[2],94.5% (inactive)
same,viability,[3],108% (inactive)
same,viability,[4],88.2% (inactive)
same,viability,[5],10.1% (active)
same,differential viability (reversal),[6]; H69AR cells + 2 uM doxorubicin,-28.2% (inactive)
same,viability,[6]; [9],38.3%
same,viability,[6]; [10],10.1%
same,inhibition,[7],-5.19% (inactive)
same,inhibition,[8],-0.16% (inactive)
COCc1nnc(NC(=O)CCCOc2ccccc2)s1,viability,[1],107%
same,Her2 level,[2],92% (inactive)
same,viability,[3],107% (inactive)
same,viability,[4],85.6% (inactive)
same,viability,[5],98.5% (inactive)
same,differential viability (reversal),[6]; H69AR cells + 2 uM doxorubicin,10.4% (inactive)
same,viability,[6]; [9],88.1%
same,viability,[6]; [10],98.5%
same,inhibition,[7],-6.53% (inactive)
same,inhibition,[8],-3.97% (inactive)
CCC(C)(C)n1nnnc1C(c1cc2cc(OC)ccc2[nH]c1=O)N1CCc2ccccc21 (stereo not given),viability,[1],97%
same,Her2 level,[2],78% (inactive)
same,viability,[3],97% (inactive)
same,viability,[4],67% (inactive)
same,viability,[5],68% (inactive)
same,differential viability (reversal),[6]; H69AR cells + 2 uM doxorubicin,-0.155% (inactive)
same,viability,[6]; [9],68.1%
same,viability,[6]; [10],68%
same,inhibition,[7],-3.6% (inactive)
same,inhibition,[8],-4.59% (inactive)
CN(C)S(=O)(=O)NC(c1ccccc1)c1ccccc1,viability,[1],93%
same,Her2 level,[2],97% (inactive)
same,viability,[3],93% (inactive)
same,viability,[4],105% (inactive)
same,viability,[5],105% (inactive)
same,differential viability (reversal),[6]; H69AR cells + 2 uM doxorubicin,15.6% (inactive)
same,viability,[6]; [9],88.9%
same,viability,[6]; [10],105%
same,inhibition,[7],-8% (inactive)
same,inhibition,[8],-2.38% (inactive)
Cc1nc2c(o1)CCc1ccccc1C2O (stereo not given),viability,[1],96%
same,Her2 level,[2],91% (inactive)
same,viability,[3],96% (inactive)
same,viability,[4],93.9% (inactive)
same,viability,[5],94.4% (inactive)
same,differential viability (reversal),[6]; H69AR cells + 2 uM doxorubicin,-5.3% (inactive)
same,viability,[6]; [9],99.7%
same,viability,[6]; [10],94.4%
same,inhibition,[7],-4% (inactive)
same,inhibition,[8],-2.95% (inactive)
CCOC(=O)c1cccnc1SCC(=O)NC(C)CC (stereo not given),viability,[1],92%
same,Her2 level,[2],93% (inactive)
same,viability,[3],92% (inactive)
same,viability,[4],96.7% (inactive)
same,viability,[5],102% (inactive)
same,differential viability (reversal),[6]; H69AR cells + 2 uM doxorubicin,9.73% (inactive)
same,viability,[6]; [9],92.3%
same,viability,[6]; [10],102%
same,inhibition,[7],2.08% (inactive)
same,inhibition,[8],-3.61% (inactive)
NCC(O)COc1ccc2c(c1)OCO2 (stereo not given),viability,[1],99%
same,Her2 level,[2],120% (inactive)
same,viability,[3],99% (inactive)
same,viability,[4],104% (inactive)
same,viability,[5],100% (inactive)
same,differential viability (reversal),[6]; H69AR cells + 2 uM doxorubicin,3.33% (inactive)
same,viability,[6]; [9],97%
same,viability,[6]; [10],100%
same,inhibition,[7],3.16% (inactive)
same,inhibition,[8],6.39% (inactive)
CC(C)(C)C(=O)CNS(=O)(=O)c1ccc(S(=O)(=O)NC2CCCC2)cc1,viability,[1],104%
same,Her2 level,[2],92% (inactive)
same,viability,[3],104% (inactive)
same,viability,[4],115% (inactive)
same,viability,[5],98.8% (inactive)
same,differential viability (reversal),[6]; H69AR cells + 2 uM doxorubicin,11.2% (inactive)
same,viability,[6]; [9],87.6%
same,viability,[6]; [10],98.8%
same,inhibition,[7],-3.56% (inactive)
same,inhibition,[8],1.9% (inactive)
